This is an account of results in ChEMBL document CHEMBL1134221, “RPR203494 a pyrimidine analogue of the p38 inhibitor RPR200765A with an improved in vitro potency” (Bioorg Med Chem Lett, 2001).

The nature of data set [1]: Stability (%) in rat liver microsomes. The data set is classed as ADME. The settings on record: read-out: % turnover. (In general: Microsomes from liver hold many membrane-bound enzymes, among them those of drug oxidation.)
Data set [2] is described as follows: Inhibitory activity against lipopolysaccharide induced TNF-alpha release on human monocytes at a concentration of 300 nM. The class given is functional.
Data set [3] can be described thus: Oral bioavailability in rat. The data set is classed as ADME, organism-based. The note with it: in vivo. The gist of the method:
(§1)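 Rat pharmacokinetics with the compound given alone: an iv arm at 1 mg/kg and an oral arm at 5 mg/kg. Plasma profiles give Cmax, Tmax, AUC, terminal half-life, total clearance and Vdss. Absolute oral bioavailability is derived by comparing the oral and iv exposures.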

A short description of data set [4]: Inhibitory concentration against lipopolysaccharide induced TNF-alpha release on human monocytes. The class given is functional. The gist of the method: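 Adherent human monocytes (100,000 cells/well) are stimulated with LPS (10 ng/mL) for 18 h, with or without compound. Each experiment is run in quadruplicate. TNF-α is measured by sandwich ELISA, and EC50 is calculated for each compound.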

The target in data set [5] is T1, MAP kinase p38 (Mus musculus, UniProt P47811+O08911+Q9WUI1+Q9Z1B7). Briefly: Inhibition of murine Mitogen-activated protein kinase p38. The data set is classed as protein assay. The gist of the method: (§2)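 Mouse p38 enzyme at 40 ng/well, run 1 h at room temperature. ATF-2 substrate is coated onto plates. Buffer is 25 mM Hepes pH 7.7 with 25 mM MgCl2, 2 mM dithiothreitol, 1 mM sodium orthovanadate and ATP. Phospho-ATF-2 is detected with phospho-specific primary antibodies. IC50 is given as mean±SEM of repeat experiments (n=3).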

Data set [6] in a line: Volume distribution after intravenous administration (1 mg/kg) in rat. The data set is classed as ADME, organism-based. The settings on record: in vivo, read-out: Vdss. A digest of the protocol:
as §1

Data set [7] in a line: Terminal half life after intravenous administration (1 mg/kg) in rat. The class given is ADME, organism-based. The note with it: in vivo. A digest of the protocol: as §1
Data set [8] is described as follows: Terminal half life in Rat at a oral dose of 5 mg/kg. The class given is ADME, organism-based. Set-up: dose 5 mg/kg, route oral. The note with it: in vivo. The gist of the method: as §1
The nature of data set [9]: T max in Rat at a oral dose of 5 mg/kg. The class given is ADME, organism-based. Set-up: dose 5 mg/kg, route oral. The settings on record: in vivo. The gist of the method: as §1
Data set [10] can be described thus: Maximum plasma concentration in Rat at a oral dose of 5 mg/kg. The class given is ADME, organism-based. Set-up: dose 5 mg/kg, route oral. The settings on record: read-out: CPmax. The gist of the method:
as §1

Data set [11] in a line: Area under curve after intravenous administration (1 mg/kg) in rat. The note with it: in vivo. The data set is classed as ADME, organism-based. A digest of the protocol:
as §1

Data set [12] can be described thus: Area under curve in Rat at a oral dose of 5 mg/kg. The data set is classed as ADME, organism-based. Set-up: dose 5 mg/kg, route oral. The note with it: in vivo. The gist of the method:
as §1

The nature of data set [13]: Oral Bioavailability after intravenous administration (1 mg/kg) in rat. The class given is ADME, organism-based. The settings on record: in vivo, 5 mg/kg, in the assay text read “oral administration (5 mg/kg)” for “intravenous administration (1 mg/kg)”. The gist of the method: as §1
Data set [14] is described as follows: Plasma clearance after intravenous administration (1 mg/kg) in rat. The note with it: read-out: Clp (converted). The class given is ADME, organism-based. A digest of the protocol:
as §1

Data set [15] deals with T1, MAP kinase p38. Briefly: Inhibitory activity against p38 kinase (40 ng/well) was determined in mouse. The gist of the method: as §2

As to `C[C@]1(C(=O)N2CCOCC2)CO[C@H](c2nc(-c3ccc(F)cc3)c(-c3ccnc(N4CCCCC4)n3)[nH]2)OC1`, the metabolised in data set [1] was 99%. In data set [2], this compound registered an inhibition at 0.3 µM of 26%.
Take `CN(C)c1nccc(-c2[nH]c([C@H]3OC[C@](C)(C(=O)N4CCOCC4)CO3)nc2-c2ccc(F)cc2)n1`: the metabolised in [1] was determined as 40.7%. For the same compound, 0.3 µM produced 8% inhibition in data set [2].
In data set [3], `COCCCNc1nccc(-c2[nH]c([C@H]3OC[C@](C)(C(=O)N4CCOCC4)CO3)nc2-c2ccc(F)cc2)n1` returned a bioavailability of 15%. Besides, the EC50 in [4] was 54 nM. Besides, the concentration for half-maximal inhibition (IC50) against MAP kinase p38 [5] worked out at 7 nM.
As for `C[C@]1(C(=O)N2CCOCC2)CO[C@H](c2nc(-c3ccc(F)cc3)c(-c3ccnc(N)n3)[nH]2)OC1`, the metabolised in [1] is 17.6%. Also, the inhibition at 0.3 µM in [2] stood at 39%.
As for `C[C@]1(C(=O)N2CCOCC2)CO[C@H](c2nc(-c3ccc(F)cc3)c(-c3ccnc(NCC4CC4)n3)[nH]2)OC1`, in data set [1], the metabolised was found to be 87%. In [4], this compound had an EC50 of 69 nM.
`CN(C)CCNc1nccc(-c2[nH]c([C@H]3OC[C@](C)(C(=O)N4CCOCC4)CO3)nc2-c2ccc(F)cc2)n1`: the metabolised in [1] was found to be 29%. This compound registered a half-maximal effective concentration (EC50) in data set [4] of 570 nM.
On to `C[C@]1(C(=O)N2CCOCC2)CO[C@H](c2nc(-c3ccc(F)cc3)c(-c3ccnc(NCCC(=O)O)n3)[nH]2)OC1`, for which the metabolised in data set [1] came to 3.5%. For the same compound, in [2], the inhibition at 0.3 µM came to 6%.
In the case of `COc1ccc(CNc2nccc(-c3[nH]c([C@H]4OC[C@](C)(C(=O)N5CCOCC5)CO4)nc3-c3ccc(F)cc3)n2)cc1`, in data set [1], the metabolised worked out at 23.9%. The same compound displayed a bioavailability in data set [3] of 1%. The compound further displayed an EC50 in data set [4] of 49 nM.
On to `C=CCNc1nccc(-c2[nH]c([C@H]3OC[C@](C)(C(=O)N4CCOCC4)CO3)nc2-c2ccc(F)cc2)n1`, for which the metabolised in data set [1] worked out at 89.1%. In data set [4], this compound came in with an EC50 of 110 nM.
`C[C@]1(C(=O)N2CCOCC2)CO[C@H](c2nc(-c3ccc(F)cc3)c(-c3ccnc(NCC(=O)O)n3)[nH]2)OC1` registered an EC50 in [4] of more than 10000 nM.
In the case of `C[C@@H](Nc1nccc(-c2[nH]c([C@H]3OC[C@](C)(C(=O)N4CCOCC4)CO3)nc2-c2ccc(F)cc2)n1)c1ccccc1`, the metabolised in [1] was 81%. For the same compound, in data set [4], the 50% effective concentration (EC50) is 10 nM.
On to `C[C@]1(C(=O)N2CCOCC2)CO[C@H](c2nc(-c3ccc(F)cc3)c(-c3ccnc(NC4CC4)n3)[nH]2)OC1`, for which the Vd in data set [6] is 1.2 L/kg. Further, the half-life in [7] was 1.2 h; in data set [8], 1.4 h. In addition, the Tmax in data set [9] is 0.5 h. In addition, the metabolised in data set [1] came out at 43.6%. For the same compound, the bioavailability in data set [3] was determined as 29%; in data set [13], 48%. Also, the Cmax in [10] was determined as 620 ng/mL. In addition, the area under the curve (AUC) in data set [11] is 580 ng·h/mL; in data set [12], 1390 ng·h/mL. Also, in data set [4], the EC50 was 60 nM. The IC50 against MAP kinase p38 [5] stood at 9 nM. Also, the clearance in data set [14] was 30 mL/min/kg.
As for `C[C@]1(C(=O)N2CCOCC2)CO[C@H](c2nc(-c3ccc(F)cc3)c(-c3ccnc(Nc4cccnc4)n3)[nH]2)OC1`, in data set [4], a half-maximal response (EC50) required 231 nM.
The compound `CCCNc1nccc(-c2[nH]c([C@H]3OC[C@](C)(C(=O)N4CCOCC4)CO3)nc2-c2ccc(F)cc2)n1` had an EC50 in data set [4] of 124 nM.
Turning to `C[C@]1(C(=O)N2CCOCC2)CO[C@H](c2nc(-c3ccc(F)cc3)c(-c3ccnc(Nc4ccncc4)n3)[nH]2)OC1`, in [4], the EC50 was found to be 41 nM.
For `C[C@]1(C(=O)N2CCOCC2)CO[C@H](c2nc(-c3ccc(F)cc3)c(-c3ccnc(NCc4ccc(F)cc4)n3)[nH]2)OC1`, in [1], the metabolised is 44.6%. In [4], this compound yielded a half-maximal effective concentration (EC50) of 62 nM.
In the case of `C[C@]1(C(=O)N2CCOCC2)CO[C@H](c2nc(-c3ccc(F)cc3)c(-c3ccnc(NCCC#N)n3)[nH]2)OC1`, at 0.3 µM the inhibition in data set [2] was 28%.
For the compound `C[C@]1(C(=O)N2CCOCC2)CO[C@H](c2nc(-c3ccc(F)cc3)c(-c3ccnc(NC4CCCCC4)n3)[nH]2)OC1`, the metabolised in [1] was 98.6%. In data set [4], this compound showed an EC50 of 24 nM.
Regarding `COc1cccc(Nc2nccc(-c3[nH]c([C@H]4OC[C@](C)(C(=O)N5CCOCC5)CO4)nc3-c3ccc(F)cc3)n2)c1`, in data set [1], the metabolised came out at 54.1%. This compound displayed a bioavailability in [3] of 6%. For the same compound, the EC50 in data set [4] turned out to be 33 nM.
For the compound `C[C@]1(C(=O)N2CCOCC2)CO[C@H](c2nc(-c3ccc(F)cc3)c(-c3ccnc(NCc4ccccc4)n3)[nH]2)OC1`, the metabolised in [1] was 68%. Further, the bioavailability in data set [3] is 24%. Besides, the EC50 in [4] came out at 12 nM. For the same compound, the IC50 at MAP kinase p38 [5] was 5 nM.
As to `C[C@]1(C(=O)N2CCOCC2)CO[C@H](c2nc(-c3ccc(F)cc3)c(-c3ccnc(NCc4cccs4)n3)[nH]2)OC1`, the metabolised in [1] came to 92%. Besides, the midpoint of the response in data set [4], the EC50, lay at 70 nM.
`C[C@]1(C(=O)N2CCOCC2)CO[C@H](c2nc(-c3ccc(F)cc3)c(-c3ccnc(Nc4ccccc4)n3)[nH]2)OC1`: the metabolised in data set [1] turned out to be 51%. The same compound displayed a bioavailability in data set [3] of 29%. Moreover, the EC50 in data set [4] is 54 nM. The IC50 against MAP kinase p38 [15] was 16 nM.
Consider `C[C@H](Nc1nccc(-c2[nH]c([C@H]3OC[C@](C)(C(=O)N4CCOCC4)CO3)nc2-c2ccc(F)cc2)n1)c1ccccc1`, for which, in data set [1], the metabolised worked out at 71%. In [3], this compound showed a bioavailability of 10%. Also, the EC50 in data set [4] came out at 1.5 nM.
Compound `C[C@]1(C(=O)N2CCOCC2)CO[C@H](c2nc(-c3ccc(F)cc3)c(-c3ccnc(NCCCO)n3)[nH]2)OC1` gave a bioavailability in data set [3] of 2%. The same compound returned an EC50 in data set [4] of 57 nM.
For `C[C@]1(C(=O)N2CCOCC2)CO[C@H](c2nc(-c3ccc(F)cc3)c(-c3ccnc(NCc4ccccn4)n3)[nH]2)OC1`, the metabolised in data set [1] was determined as 25%. Moreover, in data set [3], the bioavailability is 25%. For the same compound, in data set [4], the concentration for a half-maximal effect (EC50) worked out at 45 nM.
Take `CNc1nccc(-c2[nH]c([C@H]3OC[C@](C)(C(=O)N4CCOCC4)CO3)nc2-c2ccc(F)cc2)n1`: in data set [1], the metabolised was 8.1%. The inhibition at 0.3 µM in data set [2] stood at 38%.
Consider `C[C@]1(C(=O)N2CCOCC2)CO[C@H](c2nc(-c3ccc(F)cc3)c(-c3ccnc(NCCO)n3)[nH]2)OC1`, for which the metabolised in data set [1] was 18%. The compound further gave an EC50 in [4] of 319 nM.
In the case of `CN(C)CCCNc1nccc(-c2[nH]c([C@H]3OC[C@](C)(C(=O)N4CCOCC4)CO3)nc2-c2ccc(F)cc2)n1`, the metabolised in [1] turned out to be 18%. The compound also came in with an inhibition at 0.3 µM in data set [2] of 27%.

In general, inhibition refers to the percentage by which the read-out fell short of the control. The low end stands for a response near the control, the high end for a response far below the control. As usually defined, the bioavailability is the share of a dose that reaches the circulation, judged against a reference dose that is usually intravenous. High values mean good availability, low ones poor availability. Usually EC50 stands for the concentration needed to bring the measured effect to its halfway point. Higher therefore signals a need for much substance. In general, IC50 refers to the midpoint of a concentration-inhibition curve. High values mean a need for much substance, low ones inhibition by little substance. The half-life is the time in which the quantity being followed falls by half. High values mean slow loss, low ones fast loss. Usually Tmax stands for the time from dosing to the highest level. What is called AUC is the area under the concentration-time curve, a measure of exposure. Higher therefore signals more exposure.
